DENV2 CPE: inhibitors of DENV2 cytopathic effect | DENV2-infected cells, cytopathic effect rescue, plate reader | CPE inhibition, % at 9.99 µM | 1.7% of 350,000 active | AID 651640; in the data active means CPE inhibition above about 20%, passing the limit was not always enough; inconclusive means no clear call, values can overlap the other calls; tested in BHK-21 cells
SIRT5 block: sirtuin-5 (human) deacylase inhibition | Purified SirT5, succinyl-peptide AMC, trypsin-coupled fluorescence | Q9NXA8 | 1.1% of 330,000 active | inhibition, % at 15 µM; in the data active means inhibition above about 15%; inconclusive means no clear call, values can overlap the other calls
Target sequence (Q9NXA8 whole entry, looked up): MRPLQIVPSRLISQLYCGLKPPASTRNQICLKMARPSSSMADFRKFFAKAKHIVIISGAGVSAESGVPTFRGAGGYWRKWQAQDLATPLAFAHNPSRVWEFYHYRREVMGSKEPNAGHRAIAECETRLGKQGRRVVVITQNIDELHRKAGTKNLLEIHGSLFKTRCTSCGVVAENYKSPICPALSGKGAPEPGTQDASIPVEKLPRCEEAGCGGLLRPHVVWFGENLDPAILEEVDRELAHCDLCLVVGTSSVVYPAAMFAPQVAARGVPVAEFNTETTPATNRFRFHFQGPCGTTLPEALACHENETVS
E-selectin induc: E-selectin induction on HUVECs. HUVEC E-selectin immunofluorescence imaging; normalized: neutral wells 0, TNF-alpha wells 100. activation, % at 7.58 µM. 0.37% of 260,000 active. AID 686992;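 active means mean E-selectin-positive cell signal at least 10% of the positive control, reached in at least 60% of replicates, without over 20% cell loss; inconclusive means no rule given, readout overlaps actives, possibly toxicity-flagged; inactive means the rest, including those meeting only one limit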
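assay system = HUVEC, human umbilical vein endothelial cells | input = 3,000 HUVEC seeded per well | medium = EGM-2 growth medium on 0.1% gelatin-coated wells | dosing = one compound dose added by pin transfer | signal = immunofluorescence imaging | read-out basis = % PE-positive cells | control set = TNF-alpha, DMSO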
A number is an active result; i = inactive; ? = inconclusive; nt = no result given; ! = a repeat was not active. Shown are actives, neighbours in structure and some others; about 2.8% of the full set was active somewhere.

SMILES	DENV2 CPE	SIRT5 block	E-selectin induc
CN1C(=O)c2cc(NC(=O)c3ccc(F)cc3)ccc2OC[C@H]2O[C@H](CC(=O)N3CCOCC3)CC[C@H]21	i	i	i
COc1ccc(CN2C[C@@H](C)[C@@H](OC)CN(C)C(=O)c3cc(NC(C)=O)ccc3OC[C@H]2C)cc1	i	i	i
O=C(C1CCOCC1)N1C[C@@H]2[C@H](c3ccccc31)[C@H](CO)N2C(=O)c1ccccc1	89	i	i
CO[C@H]1CN(C)C(=O)c2ccc(NC(=O)NC(C)C)cc2OC[C@H](C)NC[C@@H]1C	30	i	i
O=C(C[C@@H]1CC[C@@H](NC(=O)c2ccc3c(c2)OCO3)[C@H](CO)O1)NC1Cc2ccccc2C1	i	i	i
CCO[C@H]1OC(C(=O)Nc2ccccc2)=C[C@@H](c2coc3ccccc3c2=O)[C@@H]1CCCO	23.3!	i	i
CCNC(=O)C[C@H]1CC[C@@H]2[C@H](COC[C@H](O)CN2C(=O)C2CCCC2)O1	i	i	i
N#Cc1ccccc1CSc1nc2ccc(NC(=O)c3ccccc3C(=O)O)cc2s1	i	i	nt
O=S(=O)(N[C@@H]1CC[C@@H](CCNS(=O)(=O)c2ccccc2Cl)O[C@@H]1CO)c1ccccc1	i	i	i
CC(=O)OCCCN(C)CC/C=C1/c2ccccc2CSc2ccccc21	43	i	nt
Cc1ccc(S(=O)(=O)Nc2ccc3c(c2)C(=O)N([C@@H](C)CO)C[C@H](C)[C@H](CN(C)C)OCCCC[C@@H](C)O3)cc1	nt	nt	i
CCOC(=O)[C@]12CCCC=C1N(Cc1ccc3c(c1)OCO3)C(=O)[C@H](CC(=O)NCCCCc1ccccc1)C2	50	i	nt
CCC(=O)N1CCN(c2ccc(NC(=O)COc3cccc(C)c3C)cc2)CC1	i	i	i
O=C(NC1Cc2ccccc2C1)[C@@H]1[C@@H](CO)[C@@H]2Cn3c(cccc3=O)[C@@H]2N1C(=O)C1CC1	i	i	i
Cc1ccccc1OCC(O)CN1CCCCC1 (stereo unspecified)	i	i	nt
CC(C)NC(=O)N1CC(=O)N2[C@@H](CO)[C@H](c3ccc(/C=C/c4ccccc4)cc3)[C@@H]2C1	i	i	i
Cc1ccc(S(=O)(=O)Nc2ccc3c(c2)C(=O)N([C@H](C)CO)C[C@@H](C)[C@H](CN(C)C(=O)c2ccccc2)OCCCC[C@@H](C)O3)cc1	i	i	nt
C[C@H](CO)N1C[C@H](C)[C@H](CN(C)S(=O)(=O)c2cccc(F)c2)Oc2ncc(-c3cc4ccccc4o3)cc2C1=O	nt	15	i
N#C[C@H]1[C@H](c2ccc(C#CC3CCCC3)cc2)[C@@H](CO)N1C(=O)c1cccc(F)c1	i	i	i
C[C@H]1CN([C@@H](C)CO)C(=O)c2cc(C3=CCCCC3)cnc2O[C@@H]1CN(C)C(=O)c1ccncc1	i	i	i
CC(C)NC(=O)N(C)C[C@H]1OCCCC[C@H](C)Oc2ccc(NC(=O)c3ccccc3)cc2C(=O)N([C@H](C)CO)C[C@@H]1C	i	i	i
Cc1ccc(C2(C)NC(=O)N(CC(=O)NC3CCCCC3)C2=O)cc1 (stereo unspecified)	i	i	nt
COc1ccc(NC(=O)Nc2ccc3c(c2)C(=O)N([C@@H](C)CO)C[C@H](C)[C@H](CN(C)C(=O)NC(C)C)OCCCC[C@@H](C)O3)cc1	i	i	nt
C[C@H](CO)N1C[C@H](C)[C@H](CN(C)Cc2ccc(C(=O)Nc3ccccc3N)cc2)Oc2ccc(NS(=O)(=O)c3cccs3)cc2CC1=O	i	i	58.8
COCC(=O)N(C)[C@H]1C[C@H]2c3cc(-c4ccccc4)ccc3CCN2C(=O)[C@H]1[C@H](C)O	i	i	i
SMILES	DENV2 CPE	SIRT5 block	E-selectin induc
CCC(=O)Nc1ccc2c(c1)C(=O)N(C)C[C@@H](OC)[C@@H](C)CN(CC1CCCCC1)[C@H](C)CO2	i	i	i
CC(C)OC(=O)N(C)C[C@H]1OCc2cn(nn2)CCCC(=O)N([C@@H](C)CO)C[C@H]1C	i	i	i
CC(C)C#Cc1ccc2c(c1)O[C@@H](CN(C)Cc1ccccn1)[C@H](C)CN([C@H](C)CO)S2(=O)=O	i	18.7	i
C[C@@H]1CCCCO[C@@H](CN(C)C(=O)C2CCCCC2)[C@H](C)CN([C@H](C)CO)C(=O)c2cc(NC(=O)Nc3cccc4ccccc34)ccc2O1	23.3	i	i
O=C(Nc1ccc(F)cc1)N[C@H]1CC[C@H](CCNS(=O)(=O)c2ccccc2F)O[C@@H]1CO	i	i	i
CCCNC(=O)N1[C@@H]2CNC[C@H]1C2c1ccc(/C=C/c2ccccc2)cc1 (stereo partly specified)	i	i	i
COc1ccc(S(=O)(=O)N[C@@H]2C=C[C@@H](CC(=O)NCCc3ccccc3)O[C@@H]2CO)cc1	39	i	i
O=S(=O)(N[C@H]1CC[C@@H](CCn2cc(-c3cccnc3)nn2)O[C@H]1CO)c1ccccc1	28	i	i

Assay outcomes (PubChem)
